Measurements taken from PMC13170702 (Nuclear medicine and biology, 2025).

Test: organ radiation dose estimates, OLINDA 1.1, ICRP-60
Type: in vivo, human
In short: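 Whole-body PET-MR ran as nine scans to 214 min. Organ VOIs were drawn in AMIDE, giving decay-corrected %IA per VOI; remainder = whole body minus measured organs. TIACs came from the exponential model (EXM) in OLINDA 1.1. Per-participant organ doses used 70 kg adult male or 55 kg female models in OLINDA 1.1. Effective dose (mSv) = organ absorbed doses × ICRP-60 tissue weighting factors.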

- Effective dose (whole body) (F1 (189 MBq)): 5.42 mSv
- Estimated absorbed dose, Adrenals (F1 (189 MBq)): 3.89 mGy
- Estimated absorbed dose, Brain (F1 (189 MBq)): 3.40 mGy
- Estimated absorbed dose, Breasts (F1 (189 MBq)): 1.79 mGy
- Estimated absorbed dose, Gallbladder wall (F1 (189 MBq)): 4.40 mGy
- Estimated absorbed dose, Heart wall (F1 (189 MBq)): 4.25 mGy
- Estimated absorbed dose, Kidneys (F1 (189 MBq)): 32.5 mGy
- Estimated absorbed dose, Liver (F1 (189 MBq)): 7.85 mGy
- Estimated absorbed dose, Lower large intestine wall (F1 (189 MBq)): 2.64 mGy
- Estimated absorbed dose, Lungs (F1 (189 MBq)): 12.3 mGy
- Estimated absorbed dose, Muscle (F1 (189 MBq)): 2.06 mGy
- Estimated absorbed dose, Osteogenic cells (F1 (189 MBq)): 2.94 mGy
- Estimated absorbed dose, Ovaries (F1 (189 MBq)): 2.83 mGy
- Estimated absorbed dose, Pancreas (F1 (189 MBq)): 6.10 mGy
- Estimated absorbed dose, Red marrow (F1 (189 MBq)): 2.15 mGy
- Estimated absorbed dose, Remainder (F1 (189 MBq)): 2.62 mGy
- Estimated absorbed dose, Skin (F1 (189 MBq)): 1.44 mGy
- Estimated absorbed dose, Small intestine (F1 (189 MBq)): 6.06 mGy
- Estimated absorbed dose, Spleen (F1 (189 MBq)): 8.87 mGy
- Estimated absorbed dose, Stomach wall (F1 (189 MBq)): 2.68 mGy
- Estimated absorbed dose, Thymus (F1 (189 MBq)): 7.08 mGy
- Estimated absorbed dose, Thyroid (F1 (189 MBq)): 1.88 mGy
- Estimated absorbed dose, Upper, lower intestine wall (F1 (189 MBq)): 3.09 mGy
- Estimated absorbed dose, Urinary bladder wall (F1 (189 MBq)): 18.8 mGy
- Estimated absorbed dose, Uterus (F1 (189 MBq)): 4.21 mGy
- Effective dose (whole body) (F2, no voiding (355 MBq)): 10.6 mSv
- Estimated absorbed dose, Adrenals (F2, no voiding (355 MBq)): 7.74 mGy
- Estimated absorbed dose, Brain (F2, no voiding (355 MBq)): 5.65 mGy
- Estimated absorbed dose, Breasts (F2, no voiding (355 MBq)): 2.93 mGy
- Estimated absorbed dose, Gallbladder wall (F2, no voiding (355 MBq)): 7.35 mGy
- Estimated absorbed dose, Heart wall (F2, no voiding (355 MBq)): 6.61 mGy
- Estimated absorbed dose, Kidneys (F2, no voiding (355 MBq)): 93.4 mGy
- Estimated absorbed dose, Liver (F2, no voiding (355 MBq)): 14.6 mGy
- Estimated absorbed dose, Lower large intestine wall (F2, no voiding (355 MBq)): 4.26 mGy
- Estimated absorbed dose, Lungs (F2, no voiding (355 MBq)): 25.5 mGy
- Estimated absorbed dose, Muscle (F2, no voiding (355 MBq)): 3.45 mGy
- Estimated absorbed dose, Osteogenic cells (F2, no voiding (355 MBq)): 4.69 mGy
- Estimated absorbed dose, Ovaries (F2, no voiding (355 MBq)): 5.22 mGy
- Estimated absorbed dose, Pancreas (F2, no voiding (355 MBq)): 7.78 mGy
- Estimated absorbed dose, Red marrow (F2, no voiding (355 MBq)): 3.77 mGy
- Estimated absorbed dose, Remainder (F2, no voiding (355 MBq)): 4.65 mGy
- Estimated absorbed dose, Skin (F2, no voiding (355 MBq)): 2.31 mGy
- Estimated absorbed dose, Small intestine (F2, no voiding (355 MBq)): 8.35 mGy
- Estimated absorbed dose, Spleen (F2, no voiding (355 MBq)): 5.86 mGy
- Estimated absorbed dose, Stomach wall (F2, no voiding (355 MBq)): 4.40 mGy
- Estimated absorbed dose, Thymus (F2, no voiding (355 MBq)): 7.57 mGy
- Estimated absorbed dose, Thyroid (F2, no voiding (355 MBq)): 17.0 mGy
- Estimated absorbed dose, Upper, lower intestine wall (F2, no voiding (355 MBq)): 5.04 mGy
- Estimated absorbed dose, Urinary bladder wall (F2, no voiding (355 MBq)): 32.9 mGy
- Estimated absorbed dose, Uterus (F2, no voiding (355 MBq)): 47.2 mGy
- Effective dose (whole body) (F3 (117 MBq)): 2.67 mSv
- Estimated absorbed dose, Adrenals (F3 (117 MBq)): 2.50 mGy
- Estimated absorbed dose, Brain (F3 (117 MBq)): 1.60 mGy
- Estimated absorbed dose, Breasts (F3 (117 MBq)): 1.13 mGy
- Estimated absorbed dose, Gallbladder wall (F3 (117 MBq)): 2.95 mGy
- Estimated absorbed dose, Heart wall (F3 (117 MBq)): 2.26 mGy
- Estimated absorbed dose, Kidneys (F3 (117 MBq)): 21.0 mGy
- Estimated absorbed dose, Liver (F3 (117 MBq)): 5.81 mGy
- Estimated absorbed dose, Lower large intestine wall (F3 (117 MBq)): 1.47 mGy
- Estimated absorbed dose, Lungs (F3 (117 MBq)): 5.47 mGy
- Estimated absorbed dose, Muscle (F3 (117 MBq)): 1.29 mGy
- Estimated absorbed dose, Osteogenic cells (F3 (117 MBq)): 1.94 mGy
- Estimated absorbed dose, Ovaries (F3 (117 MBq)): 1.63 mGy
- Estimated absorbed dose, Pancreas (F3 (117 MBq)): 2.85 mGy
- Estimated absorbed dose, Red marrow (F3 (117 MBq)): 1.36 mGy
- Estimated absorbed dose, Remainder (F3 (117 MBq)): 1.61 mGy
- Estimated absorbed dose, Skin (F3 (117 MBq)): 0.945 mGy
- Estimated absorbed dose, Small intestine (F3 (117 MBq)): 3.30 mGy
- Estimated absorbed dose, Spleen (F3 (117 MBq)): 3.02 mGy
- Estimated absorbed dose, Stomach wall (F3 (117 MBq)): 1.68 mGy
- Estimated absorbed dose, Thymus (F3 (117 MBq)): 2.23 mGy
- Estimated absorbed dose, Thyroid (F3 (117 MBq)): 2.03 mGy
- Estimated absorbed dose, Upper, lower intestine wall (F3 (117 MBq)): 1.91 mGy
- Estimated absorbed dose, Urinary bladder wall (F3 (117 MBq)): 1.57 mGy
- Estimated absorbed dose, Uterus (F3 (117 MBq)): 3.93 mGy
- Effective dose (whole body) (F4 (167 MBq)): 3.90 mSv
- Estimated absorbed dose, Adrenals (F4 (167 MBq)): 3.19 mGy
- Estimated absorbed dose, Brain (F4 (167 MBq)): 2.79 mGy
- Estimated absorbed dose, Breasts (F4 (167 MBq)): 1.47 mGy
- Estimated absorbed dose, Gallbladder wall (F4 (167 MBq)): 3.08 mGy
- Estimated absorbed dose, Heart wall (F4 (167 MBq)): 4.15 mGy
- Estimated absorbed dose, Kidneys (F4 (167 MBq)): 28.1 mGy
- Estimated absorbed dose, Liver (F4 (167 MBq)): 6.41 mGy
- Estimated absorbed dose, Lower large intestine wall (F4 (167 MBq)): 2.09 mGy
- Estimated absorbed dose, Lungs (F4 (167 MBq)): 9.27 mGy
- Estimated absorbed dose, Muscle (F4 (167 MBq)): 1.67 mGy
- Estimated absorbed dose, Osteogenic cells (F4 (167 MBq)): 2.46 mGy
- Estimated absorbed dose, Ovaries (F4 (167 MBq)): 2.39 mGy
- Estimated absorbed dose, Pancreas (F4 (167 MBq)): 3.95 mGy
- Estimated absorbed dose, Red marrow (F4 (167 MBq)): 1.79 mGy
- Estimated absorbed dose, Remainder (F4 (167 MBq)): 2.14 mGy
- Estimated absorbed dose, Skin (F4 (167 MBq)): 1.19 mGy
- Estimated absorbed dose, Small intestine (F4 (167 MBq)): 6.82 mGy
- Estimated absorbed dose, Spleen (F4 (167 MBq)): 3.11 mGy
- Estimated absorbed dose, Stomach wall (F4 (167 MBq)): 2.19 mGy
- Estimated absorbed dose, Thymus (F4 (167 MBq)): 4.01 mGy
- Estimated absorbed dose, Thyroid (F4 (167 MBq)): 2.31 mGy
- Estimated absorbed dose, Upper, lower intestine wall (F4 (167 MBq)): 2.83 mGy
- Estimated absorbed dose, Urinary bladder wall (F4 (167 MBq)): 4.93 mGy
- Estimated absorbed dose, Uterus (F4 (167 MBq)): 6.49 mGy
- Effective dose (whole body) (Female n=4, mean±SD): 0.0262±0.00361 mSv/MBq
- Estimated dose, Adrenals (Female n=4, mean±SD): 0.0207±0.00119 mGy/MBq
- Estimated dose, Brain (Female n=4, mean±SD): 0.0161±0.0018 mGy/MBq
- Estimated dose, Breasts (Female n=4, mean±SD): 0.00903±0.000633 mGy/MBq
- Estimated dose, Gallbladder wall (Female n=4, mean±SD): 0.0219±0.00297 mGy/MBq
- Estimated dose, Heart wall (Female n=4, mean±SD): 0.0213±0.00289 mGy/MBq
- Estimated dose, Kidneys (Female n=4, mean±SD): 0.196±0.0451 mGy/MBq
- Estimated dose, Liver (Female n=4, mean±SD): 0.0426±0.00491 mGy/MBq
- Estimated dose, Lower, large intestine wall (Female n=4, mean±SD): 0.0128±0.000858 mGy/MBq
- Estimated dose, Lungs (Female n=4, mean±SD): 0.0598±0.0109 mGy/MBq
- Estimated dose, Muscle (Female n=4, mean±SD): 0.0104±0.00065 mGy/MBq
- Estimated dose, Osteogenic cells (Female n=4, mean±SD): 0.0150±0.00144 mGy/MBq
- Estimated dose, Ovaries (Female n=4, mean±SD): 0.0145±0.000479 mGy/MBq
- Estimated dose, Pancreas (Female n=4, mean±SD): 0.0256±0.00462 mGy/MBq
- Estimated dose, Red marrow (Female n=4, mean±SD): 0.0111±0.000499 mGy/MBq
- Estimated dose, Remainder (Female n=4, mean±SD): 0.0134±0.000535 mGy/MBq
- Estimated dose, Skin (Female n=4, mean±SD): 0.00734±0.000677 mGy/MBq
- Estimated dose, Small intestine (Female n=4, mean±SD): 0.0312±0.00733 mGy/MBq
- Estimated dose, Spleen (Female n=4, mean±SD): 0.0270±0.0139 mGy/MBq
- Estimated dose, Stomach wall (Female n=4, mean±SD): 0.0135±0.000943 mGy/MBq
- Estimated dose, Thymus (Female n=4, mean±SD): 0.0255±0.00826 mGy/MBq
- Estimated dose, Thyroid (Female n=4, mean±SD): 0.0223±0.0174 mGy/MBq
SMILES: COC(=O)[C@@H](N)CC(=O)Nc1ccc2c(c1)Cc1cc([18F])ccc1-2 [[^18F]RP-115, methyl N^4-(7-[^18F]fluoro-9H-fluoren-2-yl)asparaginate]
